Assay results as given in ChEMBL document CHEMBL4270616, “Asymmetrical meta-methoxylated diarylpentanoids: Rational design, synthesis and anti-cancer evaluation in-vitro” (Eur J Med Chem, 2018).

Columns and labels:
[1] = Cytotoxicity against human EJ28 cells assessed as inhibition of cell proliferation at 20 uM after 72 hrs by MTT assay relative to control; format: functional; settings: EJ-28, 72 h
How it was run: (§1)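 Single-concentration screen at 20 μM with 72 h exposure in DMEM with 10% FBS, final DMSO 0.1%. Read-out was MTT (5 mg/mL, 4 h, 37°C), DMSO solubilisation and absorbance at 570 nm, expressed as percent inhibition. Lines reaching a threshold percentage went on to IC50 determination.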

A549 [2] = test: Cytotoxicity against human A549 cells after 72 hrs by MTT assay; format: functional, cell-based; settings: A549, 72 h
How it was run: (§2)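 Tumour lines kept in DMEM with 10% FBS and 1% penicillin/streptomycin at 37°C, 5% CO2. Seeded at 1500-5000 cells/well by doubling time and size, 24 h, then compound in DMSO-containing medium (final DMSO 0.1%) for 72 h. MTT (5 mg/mL) 4 h at 37°C, DMSO solubilisation, absorbance at 570 nm.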

NHDF = test: Cytotoxicity against NHDF after 72 hrs by MTT assay; format: cell-based; settings: Homo sapiens
How it was run: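 NHDF grown in DMEM with 5% FBS at 37°C, 5% CO2. Seeded at 1500-5000 cells/well, 24 h, then compound added in DMSO-containing medium (final DMSO 0.1%) for 72 h. MTT (5 mg/mL in medium) added for 4 h at 37°C, formazan dissolved in DMSO, absorbance read at 570 nm.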

HT-1080 [3] = test: Cytotoxicity against human HT1080 cells assessed as inhibition of cell proliferation at 20 uM after 72 hrs by MTT assay relative to control; format: functional; settings: HT-1080, 72 h; how it was run: as §1
MCF7 [4] = test: Cytotoxicity against human MCF7 cells after 72 hrs by MTT assay; format: functional, cell-based; settings: MCF7, 72 h; how it was run: as §2
A549 [5] = test: Cytotoxicity against human A549 cells assessed as inhibition of cell proliferation at 20 uM after 72 hrs by MTT assay relative to control; format: functional; settings: A549, 72 h; how it was run: as §1
MCF7 [6] = test: Cytotoxicity against human MCF7 cells assessed as inhibition of cell proliferation at 20 uM after 72 hrs by MTT assay relative to control; format: functional; settings: MCF7, 72 h; how it was run: as §1
HT-1080 [7] = test: Cytotoxicity against human HT1080 cells after 72 hrs by MTT assay; format: functional, cell-based; settings: HT-1080, 72 h; how it was run: as §2
SW-620 [8] = test: Cytotoxicity against human SW620 cells after 72 hrs by MTT assay; format: functional, cell-based; settings: SW-620, 72 h; how it was run: as §2
[9] = Cytotoxicity against human EJ28 cells after 72 hrs by MTT assay; format: functional, cell-based; settings: EJ-28, 72 h; how it was run: as §2
SW-620 [10] = test: Cytotoxicity against human SW620 cells assessed as inhibition of cell proliferation at 20 uM after 72 hrs by MTT assay relative to control; format: functional; settings: SW-620, 72 h; how it was run: as §1

Structure (SMILES)	inhibition at 20 µM [1] [%]	IC50 (A549 [2]) [µM]	IC50 (NHDF) [µM]	inhibition at 20 µM (HT-1080 [3]) [%]	IC50 (MCF7 [4]) [µM]	inhibition at 20 µM (A549 [5]) [%]	inhibition at 20 µM (MCF7 [6]) [%]	IC50 (HT-1080 [7]) [µM]	IC50 (SW-620 [8]) [µM]	IC50 [9] [µM]	inhibition at 20 µM (SW-620 [10]) [%]
COc1cccc(/C=C2\CCC/C(=C\c3cccc(Br)c3)C2=O)c1OC	> 50	> 20	23.9	> 50	11.7	> 50	> 50	12.2	8.8	12.1	> 50
COc1cc(/C=C2\CCC/C(=C\c3cccc(OC)c3OC)C2=O)ccc1O	> 50	> 20	14.3	> 50	11.6	> 50	> 50	5.9	8.6	10.6	> 50
COc1cccc(/C=C2\CCC/C(=C\c3ccc(O)c(O)c3)C2=O)c1OC	> 50	> 20	17.9	> 50	4.7	> 50	> 50	4.7	6.3	6.4	> 50
COc1cccc(/C=C2\CCC/C(=C\c3ccccc3Br)C2=O)c1OC	> 50	> 20	> 50	> 50	9.7	> 50	> 50	10.8	12.1	10.8	> 50
COc1cccc(/C=C2\CCC/C(=C\c3cccc(OC)c3OC)C2=O)c1	> 50	16.4	16.4	> 50	5.9	> 50	> 50	9.9	7	10	> 50
COc1ccc(/C=C2\CCC/C(=C\c3ccc(Cl)cc3Cl)C2=O)cc1OC	> 50	> 20	> 50	> 50	16.2	> 50	> 50	10.5	10.3	12.4	> 50
COc1ccc(/C=C2\CCC/C(=C\c3cccc(OC)c3OC)C2=O)cc1	> 50	> 20	43.5	> 50	18.6	> 50	> 50	16.3	13.6	16.8	> 50
COc1cccc(/C=C2\CCC/C(=C\c3ccc(Br)cc3)C2=O)c1OC	> 50	> 20	21.4	> 50	13.8	> 50	> 50	13.7	11.1	15.2	> 50
COc1ccc(/C=C2\CCC/C(=C\c3cc(Cl)cc(Cl)c3)C2=O)cc1OC	> 50	5.5	8.3	> 50	3.8	> 50	> 50	3	2.5	4.2	> 50
COc1ccc(/C=C2\CCC/C(=C\c3ccc(O)c(O)c3)C2=O)cc1OC	> 50	> 20	25.2	> 50	14.4	> 50	> 50	4.2	10.5	12.1	> 50
COc1cccc(/C=C2\CCC/C(=C\c3cccc(Cl)c3Cl)C2=O)c1OC	> 50	> 20	> 50	> 50	> 20	> 50	> 50	19.3	16.3	18.1	> 50
COc1ccc(/C=C2\CCC/C(=C\c3cccc(Br)c3)C2=O)cc1OC	> 50	12.8	12.4	> 50	5.3	> 50	> 50	5.2	4.2	4.9	> 50
COc1cc(/C=C2\CCC/C(=C\c3ccc(OC)c(OC)c3)C2=O)ccc1O	> 50	10.3	13.7	> 50	7.9	> 50	> 50	4.6	4.5	4.6	> 50
COc1cccc(/C=C2\CCC/C(=C\c3cccc(OC)c3OC)C2=O)c1OC	> 50	11.4	31	> 50	5	> 50	> 50	6.1	8.3	8.4	> 50
COc1ccc(/C=C2\CCC/C(=C\c3ccc(O)cc3)C2=O)cc1OC	> 50	> 20	26.1	> 50	17	> 50	> 50	16.8	7.7	16.6	> 50
COc1cccc(/C=C2\CCC/C(=C\c3ccc(O)cc3)C2=O)c1OC	> 50	> 20	> 50	> 50	> 20	> 50	> 50	> 20	> 20	> 20	> 50
COc1cccc(/C=C2\CCC/C(=C\c3ccc(Cl)cc3)C2=O)c1OC	> 50	> 20	18.6	> 50	10.3	> 50	> 50	11.1	11.1	11	> 50
COc1cc(/C=C/C(=O)CC(=O)/C=C/c2ccc(O)c(OC)c2)ccc1O [CURCUMIN]		17.9	24.1		9.8			13.1	14	10.5	
COc1ccc(/C=C2\CCC/C(=C\c3ccccc3Cl)C2=O)cc1OC	> 50	> 20	21.6	> 50	10.4	> 50	> 50	6.8	7.1	6.9	> 50
COc1cccc(/C=C2\CCC/C(=C\c3ccc(O)c(Cl)c3)C2=O)c1OC	> 50	> 20	39.5	> 50	16.4	> 50	> 50	14.3	16.8	18.3	> 50
COc1cccc(/C=C2\CCC/C(=C\c3cccc(O)c3)C2=O)c1OC	> 50	> 20	19.3	> 50	8.8	> 50	> 50	8.5	6.4	8.5	> 50
COc1ccc(/C=C2\CCC/C(=C\c3ccc(Cl)c(Cl)c3)C2=O)cc1OC	> 50	6.9	10.1	> 50	4.4	> 50	> 50	3.1	4	3.4	> 50
COc1ccccc1/C=C1\CCC/C(=C\c2ccc(OC)c(OC)c2)C1=O	> 50	> 20	18.1	> 50	8	> 50	> 50	8.1	7.8	8.1	> 50
COc1ccc(/C=C2\CCC/C(=C\c3ccccc3Br)C2=O)cc1OC	> 50	> 20	21.8	> 50	9.5	> 50	> 50	8.4	5.3	7.4	> 50
